Sampled rows, rich in hits. Any-hit rate of the full collection: about 3.7%.
EP2 antag: human EP2 receptor antagonists, primary screen, TR-FRET cAMP, C6 glioma cells; Prostaglandin E2 receptor EP2 subtype (Homo sapiens), P43116; C6 glioma cells expressing human EP2; cells stimulated with saturating PGE2; inhibition, % at 25 µM; 260,000 tested, 0.52% active;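 active = percent inhibition above 40 after rounding to a whole number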;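 also: rat C6 glioma host cells with rolipram phosphodiesterase inhibitor present; the protocol text gives 20 µM as final concentration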
Target sequence (P43116 whole entry, looked up): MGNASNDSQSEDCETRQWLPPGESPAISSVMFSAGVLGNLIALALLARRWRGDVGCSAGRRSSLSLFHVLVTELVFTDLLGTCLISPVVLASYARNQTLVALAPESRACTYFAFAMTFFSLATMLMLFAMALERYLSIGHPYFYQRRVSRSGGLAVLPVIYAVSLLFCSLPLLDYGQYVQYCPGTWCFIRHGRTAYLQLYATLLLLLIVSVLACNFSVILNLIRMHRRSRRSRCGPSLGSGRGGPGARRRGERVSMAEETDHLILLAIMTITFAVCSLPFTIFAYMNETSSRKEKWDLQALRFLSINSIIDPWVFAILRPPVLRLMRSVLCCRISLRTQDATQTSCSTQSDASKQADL
EP2 modulator: EP2 receptor modulators, cAMP readout, primary screen, cell-based, HTRF cAMP, PGE2 stimulation | AID 940, 2007 | Prostaglandin E2 receptor EP2 subtype (Homo sapiens), P43116 | 260,000 tested, 0.83% active | EP2-expressing cells, cAMP HTRF FRET, PGE2 co-stimulation | induction, % at 25 µM;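 active = compounds whose cAMP rise, as percent of the full-agonist control response, exceeds 60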;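 also: rat C6 glioma line stably carrying human EP2 under a CMV promoter; the protocol text gives 20 µM as final concentration; 100% = response of wells given 1 µM PGE2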
CHO parental Ca: ATP-evoked calcium signal inhibitors, parental CHO, primary screen, counter-screen for OX1R antagonist project, cell-based, fluorescence, Fluo-8 calcium dye; parental CHO-K1, ATP-induced calcium, Fluo-8 fluorescence; inhibition, % at 5.6 µM; 330,000 tested, 0.63% active;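 active = inhibition above that plate's mean sample inhibition plus 3 SD, cut at about 26% in these data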;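 also: 0% = ATP-challenged DMSO wells and 100% = DMSO wells without ATP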
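Test system: parental CHO cells; detection: calcium-sensitive Fluo-8 fluorescence; evaluation: percent inhibition of calcium signal; also added: ATP as calcium-mobilizing challenge; repeats: one well per compound; control set: ATP-challenged DMSO wells low, unchallenged DMSO wells high; compound: single nominal dose of 5.6 µM per compound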
GPR7 antag: GPR7 receptor antagonists, primary screen, cell-based, fluorescence, single concentration; Neuropeptides B/W receptor type 1 (Homo sapiens), P48145; GPR7-expressing cells, fluorescence antagonist assay; inhibition, % at 4.4 µM; 290,000 tested, 1.1% active; AID 1861, 2009; in the data active = inhibition above about 16%, passing the limit was not always enough;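 also: cells stimulated with the agonist NPW; 0% = agonist with vehicle and 100% = vehicle without agonist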
Target sequence (P48145 whole entry, looked up): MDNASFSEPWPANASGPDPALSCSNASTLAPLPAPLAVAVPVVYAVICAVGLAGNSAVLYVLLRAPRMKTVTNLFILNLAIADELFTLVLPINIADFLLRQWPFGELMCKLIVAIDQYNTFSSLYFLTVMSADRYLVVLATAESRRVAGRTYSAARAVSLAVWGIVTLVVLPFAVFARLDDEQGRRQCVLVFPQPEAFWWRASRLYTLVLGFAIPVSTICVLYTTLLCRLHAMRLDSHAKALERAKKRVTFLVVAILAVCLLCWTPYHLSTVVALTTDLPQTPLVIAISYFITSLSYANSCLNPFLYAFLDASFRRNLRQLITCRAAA
OX1R antag-1: OX1R (HCRTR1) antagonists, primary screen, fluorescence, CHO/OX1R cells, Fluo-8 calcium, orexin A. Fluo-8 calcium fluorescence. inhibition, % at 5 µM. 330,000 tested, 0.43% active. AID 434989, 2010;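 active = inhibition above its plate's threshold, mean inhibition of all tested compounds on the plate plus 3 SD, cut at about 37% in these data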;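 also: 0% = orexin A challenge wells and 100% = SB-334867-A antagonist wells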
OX1R antag-2: antagonists of human orexin 1 receptor (OX1R); inhibition, % at 6.6 µM; Orexin/Hypocretin receptor type 1 (Homo sapiens), O43613; 330,000 tested, 1.8% active; OX1R-expressing cells, FRET antagonist read-out; AID 485270, 2010; in the data active = inhibition mostly above about 38%, no sharp cut-off; inactive = mostly below about 40%;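 also: 0% = agonist challenge alone and 100% = reference antagonist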
OX1R Ca confirm: OX1R (HCRTR1) antagonists, confirmation, fluorescence, CHO/OX1R cells, Fluo-8 calcium, orexin A; 1,100 tested, 38% active; shares compounds with OX1R antag-1; orexin A calcium Fluo-8 fluorescence; inhibition, % at 5 µM; AID 492963, 2010; in the data active = inhibition above about 29%;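 also: 0% = agonist challenge alone and 100% = reference antagonist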
CHO Ca counter: ATP-evoked calcium inhibition in parental CHO, counter-screen for OX1R antagonist project, cell-based, fluorescence, CHO-K1, triplicate | shares compounds with OX1R antag-1 | ATP-induced calcium, Fluo-8 fluorescence | inhibition, % at 5.6 µM | 1,100 tested, 9.3% active | AID 492965, 2010;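 active = inhibition above a per-plate limit, the mean inhibition of that plate's test compounds plus 3 SD, cut at about 25% in these data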;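 also: 0% = ATP challenge with DMSO and 100% = DMSO without ATP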
OX1R HTRF conf: OX1R (HCRTR1) antagonists, confirmation, cell-based, HTRF; shares compounds with OX1R antag-2; OX1R-expressing cells, HTRF antagonist assay; inhibition, % at 6.6 µM; 1,800 tested, 49% active; AID 492964, 2010; in the data active = inhibition above about 55%;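 also: CHO cells expressing OX1R stimulated with orexin A at about EC80; 0% = agonist challenge alone and 100% = reference antagonist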
CHO-K1 HTRF cnt: signal inhibition in parental CHO-K1 cells, counter-screen for OX1R antagonist project, cell-based, HTRF | shares compounds with OX1R antag-2 | HTRF counterscreen | inhibition, % at 6.6 µM | 1,800 tested, 48% active | AID 493232, 2011; in the data active = inhibition above about 17%;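 also: 0% = agonist challenge with vehicle and 100% = vehicle alone without agonist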
The depositor's hits bear a star.

How did O=C(NC(Cc1c[nH]c2ccccc12)C(=O)N/N=C/c1ccc(Cl)cc1)c1cccs1 (stereo unspecified) do in these assays?
EP2 antag: 6; EP2 modulator: -10; CHO parental Ca: -5; GPR7 antag: 2; OX1R antag-1: 48*; OX1R antag-2: 98*; OX1R Ca confirm: 64*; CHO Ca counter: 8; OX1R HTRF conf: 81*; CHO-K1 HTRF cnt: -1

Results for COc1ccccc1C(=O)NCCc1c(C)[nH]c2c(C)ccc(F)c12 ?
EP2 antag: 0; EP2 modulator: -32; CHO parental Ca: 12; GPR7 antag: -6; OX1R antag-1: 26; OX1R antag-2: 50*; OX1R Ca confirm: 2; CHO Ca counter: -22; OX1R HTRF conf: 32; CHO-K1 HTRF cnt: -4

Results for N#Cc1c(C(F)(F)F)cc(-c2ccco2)nc1SCc1ccccn1 ?
EP2 antag: 8; EP2 modulator: 49; CHO parental Ca: 21; GPR7 antag: -12; OX1R antag-1: 44; OX1R antag-2: 5; OX1R Ca confirm: -18; CHO Ca counter: 3

Results for CCCCc1c(C)nc2ccc(Br)cc2c1SCCC#N ?
EP2 antag: 12; EP2 modulator: 56; GPR7 antag: -2

What do the screens show for `CC(OC(=O)c1nsc(Cl)c1Cl)C(=O)NC1CCCCC1` (stereo unspecified)?
CHO parental Ca: -15; GPR7 antag: -7; OX1R antag-1: -14; OX1R antag-2: 18

What do the screens show for `COC(=O)c1ccccc1NC(=O)CC(=O)Nc1ccccc1C(=O)OC`?
CHO parental Ca: -19; GPR7 antag: -1; OX1R antag-1: 40; OX1R antag-2: 79*; OX1R Ca confirm: 56*; CHO Ca counter: -7; OX1R HTRF conf: 84*; CHO-K1 HTRF cnt: 6

Results for CCCCc1ccc(S(=O)(=O)NCCc2ccncc2)cc1 ?
EP2 antag: 8; EP2 modulator: -30; CHO parental Ca: 19; GPR7 antag: -2; OX1R antag-1: 26; OX1R antag-2: 76*; OX1R Ca confirm: 0; CHO Ca counter: 6; OX1R HTRF conf: 36; CHO-K1 HTRF cnt: 3

Results for COc1ccc(OC)c(/C=C/C(=O)Nc2cccc(S(=O)(=O)N3CCCC3)c2)c1 ?
EP2 antag: 9; EP2 modulator: -31; CHO parental Ca: -11; GPR7 antag: -8; OX1R antag-1: 6; OX1R antag-2: 44

What do the screens show for `CCC(C)(C(=O)NC1CCCC1)N(CC1CCCO1)C(=O)c1ccc2c(c1)OCO2` (stereo unspecified)?
EP2 antag: 10; EP2 modulator: 18; CHO parental Ca: -4; GPR7 antag: 0; OX1R antag-1: -17; OX1R antag-2: 16

How did COc1ccc(/C=C/c2nc(N)nc(-c3ccccc3O)n2)cc1OC do in these assays?
EP2 antag: 16; EP2 modulator: -49; CHO parental Ca: -2; GPR7 antag: -13; OX1R antag-1: 63*; OX1R antag-2: 87*; OX1R Ca confirm: 70*; CHO Ca counter: -7; OX1R HTRF conf: 92*; CHO-K1 HTRF cnt: 6

What do the screens show for `O=C(COc1ccc(C(=O)NCc2cccnc2)cc1)Nc1cccc(C(F)(F)F)c1`?
CHO parental Ca: 16; OX1R antag-1: 28; OX1R antag-2: 34; OX1R Ca confirm: 12; CHO Ca counter: 17

What do the screens show for `CCn1c(SCC(=O)Nc2ccc3c(c2)c2ccccc2n3CC)nnc1-c1cnccn1`?
EP2 antag: 8; EP2 modulator: -48; CHO parental Ca: -17; GPR7 antag: -10; OX1R antag-1: 91*; OX1R antag-2: 89*; OX1R Ca confirm: 68*; CHO Ca counter: -15; OX1R HTRF conf: 92*; CHO-K1 HTRF cnt: 9

Results for NC(=O)N/N=C1\CC[C@H](O)C[C@@H]1CC(=O)O ?
EP2 antag: 11; EP2 modulator: 13

Results for O=C(OCc1cccc([N+](=O)[O-])c1)c1cc2ccccc2oc1=O ?
CHO parental Ca: -12; GPR7 antag: -14; OX1R antag-1: 45; OX1R antag-2: 9; OX1R Ca confirm: -7; CHO Ca counter: 0

Results for O=C(Nc1ccc2nn(-c3ccccc3)nc2c1)c1cccs1 ?
EP2 antag: 18; EP2 modulator: -13; CHO parental Ca: 1; GPR7 antag: -6; OX1R antag-1: 33; OX1R antag-2: 83*; OX1R Ca confirm: 26; CHO Ca counter: -2; OX1R HTRF conf: 55*; CHO-K1 HTRF cnt: -1

How did O=C(c1ccc2ccccc2c1)N1CCN(c2ccc([N+](=O)[O-])c(N3CCOCC3)c2)CC1 do in these assays?
EP2 antag: 17; EP2 modulator: -33; CHO parental Ca: -14; GPR7 antag: -2; OX1R antag-1: -41; OX1R antag-2: 43

How did O=C(N/N=C/c1c(F)c(F)c(F)c(F)c1F)c1cccc(S(=O)(=O)N2CCOCC2)c1 do in these assays?
EP2 antag: 5; EP2 modulator: -10; CHO parental Ca: -4; GPR7 antag: -8; OX1R antag-1: 6; OX1R antag-2: 11

How did CCOc1ccccc1NC(=O)CN1C(=O)NC(Cc2c[nH]c3ccccc23)C1=O (stereo unspecified) do in these assays?
CHO parental Ca: -25; OX1R antag-1: 42*; OX1R antag-2: 36*; OX1R Ca confirm: 10; CHO Ca counter: -9; OX1R HTRF conf: 34; CHO-K1 HTRF cnt: -5

How did N#Cc1cc(C(=O)c2cc(Br)ccc2O)cn(Cc2ccccc2)c1=O do in these assays?
EP2 antag: 13; EP2 modulator: -65; CHO parental Ca: 23; GPR7 antag: -15; OX1R antag-1: 24; OX1R antag-2: 9; OX1R Ca confirm: 2; CHO Ca counter: 10

How did COc1ccccc1C(=O)Nc1nc2cc3c(cc2s1)OCCO3 do in these assays?
EP2 antag: 10; EP2 modulator: -15; CHO parental Ca: 7; GPR7 antag: -27; OX1R antag-1: 39; OX1R antag-2: 106*; OX1R Ca confirm: 51*; CHO Ca counter: -6; OX1R HTRF conf: 95*; CHO-K1 HTRF cnt: 4
